Laboratory results taken from ChEMBL document CHEMBL5712910, “Histone methyltransferases EHMT1 and EHMT2 (GLP/G9A) maintain PARP inhibitor resistance in high-grade serous ovarian carcinoma” (Clin Epigenetics, 2019).
The source made the active and inactive calls. The calls are words filed in the database; no cut-off is given here.

Assays:
[1] = tested on: Olaparib-resistant PEO1; assay: Induction of cell cycle arrest in human Olaparib-resistant PEO1 cells assessed as accumulation of cells in G1 phase pretreated for 72 hrs by vehicle follwed by compound addition at 1 uM incubated for 72 hrs by propidium iodide staining based flow cytometry analysis (reference value: 54.7%); assay type: functional
[2] = tested on: Olaparib-resistant PEO1; assay: Inhibition of EHMT1/2 in human Olaparib-resistant PEO1 cells assessed as reduction in total CDC25C protein level at 1 uM for 72 hrs by immunoblot analysis; assay type: functional, cell-based
How it was run: (§1)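 PEO1-OR cells were treated with olaparib and/or UNC0642 as for the cell-cycle experiment. Total RIPA lysates were immunoblotted for cell-cycle proteins, and band intensity was normalized to actin, relative to the non-pretreated control.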

[3] = tested on: Olaparib-resistant PEO1; assay: Induction of cell cycle arrest in human Olaparib-resistant PEO1 cells assessed as accumulation of cells in G2 phase pretreated for 72 hrs by UNC0642 follwed by compound addition at 1 uM incubated for 72 hrs by propidium iodide staining based flow cytometry analysis (reference value: 23.2 %); assay type: functional
[4] = tested on: Olaparib-resistant PEO1; assay: Antitumor activity against human Olaparib-resistant PEO1 cells assessed as H3K9me2 protein level at 500 nM for 72 hrs by immunofluorescence analysis; assay type: functional, cell-based
How it was run: (§2)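 PEO1-OR cells treated 72 h with DMSO or UNC0642 at two-fold dilutions from 2 μM to 125 nM. Histone extracts immunoblotted for H3K9me2, with H3K27me3 as a specificity check; densitometry normalized to total H3. For immunofluorescence, cells were fixed on coverslips in 4% paraformaldehyde and permeabilized with 0.2% Triton X-100, with DAPI counterstain.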

[5] = tested on: Olaparib-resistant PEO1; assay: Induction of cell cycle arrest in human Olaparib-resistant PEO1 cells assessed as accumulation of cells in G2 phase pretreated for 72 hrs by vehicle follwed by compound addition at 1 uM incubated for 72 hrs by propidium iodide staining based flow cytometry analysis (reference value: 20.7%); assay type: functional
[6] = tested on: Olaparib-resistant PEO1; assay: Inhibition of EHMT1/2 in human Olaparib-resistant PEO1 cells assessed as reduction in Cyclin B1 protein level at 1 uM for 72 hrs by immunoblot analysis; assay type: functional, cell-based; how it was run: as §1
[7] = tested on: Olaparib-resistant PEO1; assay: Inhibition of EHMT1/2 in human Olaparib-resistant PEO1 cells assessed as reduction in Cyclin A protein level at 1 uM for 72 hrs by immunoblot analysis; assay type: functional, cell-based; how it was run: as §1
[8] = tested on: Olaparib-resistant PEO1; assay: Induction of cell cycle arrest in human Olaparib-resistant PEO1 cells assessed as accumulation of cells in S phase pretreated for 72 hrs by vehicle follwed by compound addition at 1 uM incubated for 72 hrs by propidium iodide staining based flow cytometry analysis (reference value: 21.5%); assay type: functional
[9] = molecular target: T1, Histone-lysine N-methyltransferase EHMT1 (Homo sapiens) (UniProt Q9H9B1); assay: Inhibition of EHMT1 in human Olaparib-resistant PEO1 cells assessed as reduction in CDC25C phosphorylation at 1 uM for 72 hrs by immunoblot analysis; assay type: cell-based; how it was run: as §1
T1 sequence (whole entry): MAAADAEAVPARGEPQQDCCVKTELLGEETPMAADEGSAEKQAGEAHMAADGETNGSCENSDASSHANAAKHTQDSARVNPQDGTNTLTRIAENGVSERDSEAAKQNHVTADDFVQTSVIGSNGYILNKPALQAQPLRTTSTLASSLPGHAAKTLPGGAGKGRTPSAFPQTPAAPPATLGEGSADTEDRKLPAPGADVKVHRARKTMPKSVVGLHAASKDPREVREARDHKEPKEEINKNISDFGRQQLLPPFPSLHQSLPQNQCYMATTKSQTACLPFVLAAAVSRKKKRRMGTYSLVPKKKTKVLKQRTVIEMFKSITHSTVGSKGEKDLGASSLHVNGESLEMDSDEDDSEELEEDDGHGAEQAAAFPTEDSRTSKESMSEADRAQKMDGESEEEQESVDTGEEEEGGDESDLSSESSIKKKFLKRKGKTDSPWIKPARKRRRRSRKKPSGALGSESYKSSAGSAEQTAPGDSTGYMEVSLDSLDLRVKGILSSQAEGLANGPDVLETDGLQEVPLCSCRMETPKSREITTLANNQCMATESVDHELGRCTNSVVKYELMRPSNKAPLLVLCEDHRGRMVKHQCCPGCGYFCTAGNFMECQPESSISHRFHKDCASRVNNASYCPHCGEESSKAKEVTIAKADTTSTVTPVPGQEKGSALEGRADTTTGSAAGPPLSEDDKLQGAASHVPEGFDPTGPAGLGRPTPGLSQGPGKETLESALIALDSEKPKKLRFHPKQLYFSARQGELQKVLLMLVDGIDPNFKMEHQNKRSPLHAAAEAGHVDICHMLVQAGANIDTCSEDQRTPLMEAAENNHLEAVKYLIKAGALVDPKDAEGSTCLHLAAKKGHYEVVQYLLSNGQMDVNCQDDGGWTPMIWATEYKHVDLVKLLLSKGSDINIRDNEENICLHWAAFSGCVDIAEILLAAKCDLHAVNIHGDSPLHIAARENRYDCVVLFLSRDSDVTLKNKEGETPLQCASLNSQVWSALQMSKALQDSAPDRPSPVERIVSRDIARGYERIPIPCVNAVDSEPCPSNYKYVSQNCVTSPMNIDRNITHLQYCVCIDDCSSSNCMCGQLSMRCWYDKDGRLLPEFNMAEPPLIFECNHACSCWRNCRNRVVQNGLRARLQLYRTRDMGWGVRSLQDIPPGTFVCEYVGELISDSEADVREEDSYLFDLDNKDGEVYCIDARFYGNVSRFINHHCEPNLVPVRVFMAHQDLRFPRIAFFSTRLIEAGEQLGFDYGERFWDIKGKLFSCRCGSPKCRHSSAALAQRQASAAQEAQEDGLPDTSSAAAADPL

[10] = tested on: Olaparib-resistant PEO1; assay: Antitumor activity against human Olaparib-resistant PEO1 cells assessed as H3K9me2 protein level for 72 hrs by immunoblot analysis; assay type: functional, cell-based; how it was run: as §2
[11] = tested on: Olaparib-resistant PEO1; assay: Induction of cell cycle arrest in human Olaparib-resistant PEO1 cells assessed as accumulation of cells in S phase pretreated for 72 hrs by UNC0642 follwed by compound addition at 1 uM incubated for 72 hrs by propidium iodide staining based flow cytometry analysis (reference value: 21.9%); assay type: functional
[12] = tested on: Olaparib-resistant PEO1; assay: Induction of cell cycle arrest in human Olaparib-resistant PEO1 cells assessed as accumulation of cells in G1 phase pretreated for 72 hrs by UNC0642 follwed by compound addition at 1 uM incubated for 72 hrs by propidium iodide staining based flow cytometry analysis (reference value: 52.9%); assay type: functional

Structure (SMILES): COc1cc2c(NC3CCN(C(C)C)CC3)nc(N3CCC(F)(F)CC3)nc2cc1OCCCN1CCCC1
- Activity [1]: 53.3%
- Activity [2]: Active
- Activity [3]: 22.5%
- Activity [4]: Active
- Activity [5]: 21.5%
- Activity [6]: Active
- Activity [7]: Active
- Activity [8]: 22.8%
- inhibition [9]: Active
- Activity [10]: Active
- Activity [11]: 23.4%
- Activity [12]: 51.7%
